# Screening results deposited in PubChem by several laboratories.
# CHOP inh = inhibitors of CHOP promoter induction, primary screen, cell-based, unfolded protein response, luciferase reporter; CHO-K1 CHOP-promoter luciferase, tunicamycin-induced, 15-18 h; inhibition, % at 10 µM; 220,000 tested, 3.8% active;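 active means compounds that reduced the stress-induced luciferase reporter signal by more than about 70% of percent inhibition, limit read from the data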;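 further: 0% = tunicamycin plus vehicle and 100% = wells without tunicamycin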
# Tb MetRS inh = T. brucei MetRS inhibitors, primary screen, biochemical, luminescence; purified T. brucei MetRS, ATP depletion, Kinase-Glo luminescence; inhibition, % at 11.9 µM; 360,000 tested, 0.4% active; AID 624268, 2012;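 active means inhibition above a per-plate cutoff of the control wells' mean inhibition plus 3 SD, cut at about 5.5% in these data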;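 further: 0% = DMSO wells median and 100% = median of wells with control inhibitor compound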
#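 Material – parasite MetRS enzyme · Medium – HEPES-MgCl2-KCl buffer plus DTT, spermine, BSA, pyrophosphatase · Reagent – ATP, methionine and E. coli bulk tRNA substrates · Times – 15 min enzyme-compound preincubation, 2 h reaction, 10 min detection, 25 °C · Measured by – luminescence of leftover ATP · Evaluation – percent inhibition relative to median high and low control wells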
# XBP1 UPR activ = activators of adaptive XBP1 UPR arm, primary screen, cell-based, CHO-XBP1 luciferase reporter, luminescence, uHTS | IRE1-XBP1 UPR activation; percent of tunicamycin response, DMSO as zero | activation, % at 20 µM | 330,000 tested, 0.33% active;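 active means versus positive control, 20 µM dose yields 30% or more activation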;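 further: 100% = tunicamycin at 10 µg/mL and 0% = DMSO only wells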
#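 assay system = CHO-XBP1 luciferase reporter cells | amount = 1000 cells/well | buffer or medium = F12 plus 10% FBS | compound dosing = single point, 20 µM final compound, 1% DMSO | incubation = 16-18 h cell attachment at 37 °C, then 6 h compound exposure | detection = Steady-Glo luminescence read | controls = tunicamycin 10 µg/mL and vehicle-only wells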
# V-ATPase pHluor = regulators of yeast V-ATPase proton pumping, primary screen, pHLuorin cytosolic pH fluorescence; S. cerevisiae; response, % at 10 µM; 350,000 tested, 0.37% active; in the data active means response mostly above about 7.3%, no sharp cut-off; inactive means mostly below about 5.4%; further: actives read high
# CHOP UPR activ = activators of apoptotic CHOP UPR arm, primary screen, cell-based, CHO-CHOP luciferase reporter, luminescence, uHTS | UPR activation; percent of tunicamycin response over DMSO baseline | AID 449763, 2010 | 330,000 tested, 0.34% active | activation, % at 10 µM;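 active means at 10 µM dose, activation of 40% or more, normalized to positive control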;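 further: 100% = tunicamycin at 10 µg/mL and 0% = DMSO alone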
#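 Test system: CHO-CHOP cells, stable luciferase reporter of PERK-eIF2a-CHOP signalling | Quantity: 500 CHO-CHOP cells per well | Buffer or medium: F12 plus 10% serum | Compound dosing: 10 µM single point, 0.5% DMSO | Schedule: 6 h compound treatment, 37 °C | Signal: Luciferase luminescence | Control set: Tunicamycin high control, DMSO low control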
# UPR XBP1 confirm = IRE1-XBP1 UPR arm activators, confirmation, cell-based, CHO-XBP1 luciferase reporter, luminescence, single concentration; activation, % at 20 µM; 1,000 tested, 63% active; shares compounds with XBP1 UPR activ;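 active means reporter signal at least 30% of the positive control's activation in two or more of four replicate wells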;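 further: plate controls were DMSO negative control for no effect and tunicamycin 10 µg/mL positive control for full effect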
# V-ATPase pH SP = yeast V-ATPase proton pumping modulators, confirmation, S. cerevisiae, pH-sensitive GFP, second cherry-pick | shares compounds with V-ATPase pHluor | 980 tested, 2% active | S. cerevisiae pHLuorin cytosolic pH, V-ATPase proton transport | AID 602197, 2012 | response, % at 10 µM; in the data active means response above about 24%;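 further: plate controls were vehicle wells for no effect and positive control wells for full effect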
# Tb MetRS conf = T. brucei MetRS inhibitors, confirmation, biochemical, luminescence | inhibition, % at 11.9 µM | 1,400 tested, 93% active | T. brucei MetRS enzyme, luminescence (ATP depletion) | AID 624412, 2012 | shares compounds with Tb MetRS inh; in the data active means inhibition above about 7%
# Jurkat cytotox = Jurkat T cell cytotoxicity, cytotoxicity control for T. brucei MetRS inhibitor project, luminescence, high throughput; inhibition, % at 8.3 µM; 1,400 tested, 12% active; Jurkat cells viability, ATP luminescence; shares compounds with Tb MetRS inh; in the data active means inhibition above about 15%;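 further: 0% = vehicle and 100% = reference inhibitor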
# Tb MetRS inh FP = T. brucei MetRS inhibitors, orthogonal assay for T. brucei MetRS inhibitor project, biochemical, fluorescence polarization. shares compounds with Tb MetRS inh. purified T. brucei MetRS. inhibition, % at 11.9 µM. 1,400 tested, 44% active; in the data active means inhibition above about 17%;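 further: 0% = vehicle wells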
# * marks the source's active call; other numbers are inactive results; · = not tested or not shown; ! = repeats disagree. Shown is part of a subset that was picked to be rich in hits.
SMILES,CHOP inh,Tb MetRS inh,XBP1 UPR activ,V-ATPase pHluor,CHOP UPR activ,V-ATPase pH SP,others
N#Cc1cn(C2OC(CO)C(O)C2O)c2ncnc(N)c12 (centres undefined),·,0,·,8,·,·,
COc1cc(OC)c(OC)cc1CNCCc1ccc2c(c1)OCO2,·,0,-5,-4,-1,·,
Clc1ccc(COC(Cn2ccnc2)c2ccc(Cl)cc2Cl)cc1 (centres undefined),45,6.1*,-6,12,1,·,Tb MetRS conf=20*;Jurkat cytotox=13;Tb MetRS inh FP=14
CCc1ccc(N2C(=O)NC(=O)/C(=C\c3cccn3CCOc3ccc(C(C)C)cc3)C2=O)cc1,87*,0,51*,-4,23,·,UPR XBP1 confirm=41*
Cc1ccc([N+](=O)[O-])cc1,·,-1,-2,21*,3,4,
C[N+](C)(C)CC1CCCC1=O (centres undefined),·,0,·,4,·,·,
CN(C)c1ccc(/C=C2\C(=O)NC(=O)N(Cc3ccc(F)cc3)C2=O)cc1,31,0,0,-4,1,·,
C1=NCCCN2CCCCC12 (centres undefined),·,0,·,-2,·,·,
CC1(O)CCC2C3CCC4=CC(=O)CCC4(C)C34OC4CC21C (centres undefined),·,0,·,1,·,·,
O=c1oc2ccccc2c(O)c1C(c1ccc([N+](=O)[O-])cc1)c1c(O)c2ccccc2oc1=O,4,0,·,12*,·,1,
CN(C)c1ccc(/C=C/[N+](=O)[O-])cc1,-74,0,59*,1,18,·,UPR XBP1 confirm=33*
Cc1cc(OCC(=O)N2CCC(C(=O)O)(c3ccccc3)CC2)c2c(C)c(C)c(=O)oc2c1,·,-1,-5,10*,-2,0,
Cc1ccsc1/C=C1\C(=O)NC(=S)N(C)C1=O,·,0,29,11*,176*,45*,
O=C(NCC1=C(c2cccc3ccccc23)C[C@@H]2CC[C@H]1N2Cc1ccco1)c1ccc([N+](=O)[O-])cc1,·,-1,·,-1,·,·,
Cc1ccccc1CN1CCNCC1,0,1,-3,11*,-1,1,
COC(=O)C1=C(c2cc3ccccc3o2)C[C@@H]2CC[C@H]1N2C(=O)NCCCOC(C)C,·,0,-1,0,-1,·,
CCOC(=O)c1c(C)n(CC(O)CN2CCOCC2)c2cc(Br)c(OC)cc12 (centres undefined),21,-1,-1,0,1,·,
Cc1ccc2nc(N3CCN(C)CC3)[nH]c2c1,35,-1,-2,12*,3,0,
C/C(=N\Nc1ccccc1)c1c(O)[nH]c(=O)[nH]c1=O,-18,0,-2,16*,0,-3,
CN1CCC(O)(c2cccs2)C(C(=O)c2cccs2)C1 (centres undefined),·,0,-4,1,1,·,
Nc1c(C(=O)NC2CCCC2)c2nc3ccccc3nc2n1CC1CCCO1 (centres undefined),76*,7.5*,2,-2,1,·,Tb MetRS conf=5;Jurkat cytotox=-1;Tb MetRS inh FP=5
C[C@]1(O)CC[C@H]2[C@@H]3CCC4=CC(=O)CC[C@]4(C)[C@@]3(F)[C@@H](O)C[C@@]21C,·,-2,·,9.2*,·,1,
Cc1ccc(C2C(S(C)(=O)=O)=C(O)C(=O)N2c2ccccc2)cc1 (centres undefined) (tested in a mixture with another compound),-6,-1,-3,7.7*,2,-1,
CCOC(=O)c1cc2c(cn1)[nH]c1ccccc12,24,0,2,-4,5,0,
O=C(Nc1cccnc1)c1c(O)c2c(n(Cc3ccccc3)c1=O)CCCC2,57,0,0,-2,-1,·,
SMILES,CHOP inh,Tb MetRS inh,XBP1 UPR activ,V-ATPase pHluor,CHOP UPR activ,V-ATPase pH SP,others
COc1ccc(Cn2c(N)c(C(=O)NCc3ccco3)c3nc4ccccc4nc32)cc1OC,·,8.0*,16,-3,5,·,Tb MetRS conf=5;Jurkat cytotox=14;Tb MetRS inh FP=11
NS(=O)(=O)c1ccc(N=Cc2c(O)n(C3CCCCC3)c(=O)n(C3CCCCC3)c2=O)cc1,112*,0,46*,0,3,·,UPR XBP1 confirm=40*
C/C(=N\N1CCCCCC1)c1c(O)n(-c2ccc(Cl)cc2)c(=O)[nH]c1=O,7,-1,1,-1,3,·,
C/C(=N\N1CCCCCC1)c1c(O)n(-c2ccc(C)cc2)c(=O)[nH]c1=O,1,-1,1,8.7*,3,-4,
C/C(=N\Nc1ccccc1)c1c(O)n(-c2ccccc2)c(=O)[nH]c1=O,-6,1,2,-4,-1,·,
CC1CCCC(NC(=O)CNC(=S)N2CC3CC(C2)c2cccc(=O)n2C3)C1C (centres undefined),·,0,-2,3,-1,·,
COc1ccc(NC2Oc3cc4c(cc3C(c3cc(OC)c(OC)c(OC)c3)C2C)OCO4)cc1 (centres undefined),·,-1,·,-11,·,·,
NC(=O)c1cn(C2OC(CO)C(O)C2O)c2ncnc(N)c12 (centres undefined),105*,5.9*!,1,-2,-4,·,Tb MetRS conf=12*;Jurkat cytotox=97*;Tb MetRS inh FP=12
COc1ccc(/C=C2\C(=O)NC(=S)N(C)C2=O)cc1C,-11,0,-1,1,0,·,
CN(C)c1ccc(C=C2C(=O)NC(=O)NC2=O)cc1,·,0,·,2,·,·,
O=C(Nc1ccc(F)cc1)c1c(O)c2c(n(Cc3ccccc3)c1=O)CCCC2,-21,-1,3,10.0*,0,4,
O=[N+]([O-])c1ccc(Cl)cc1,·,0,0,2,-1,·,
O=C1NC(=O)N(Cc2ccc(F)cc2)C(=O)/C1=C/c1cccs1,55,0,39*,-1,8,·,UPR XBP1 confirm=40*
Cc1c(O)ccc(C(=O)CN2CC(C)OC(C)C2)c1O (centres undefined),·,0,1,0,0,·,
